Columns and labels:
Bos taurus = species: Bos taurus; assay: Inhibition of bovine liver arginase assessed as reduction in urea production at 100 uM using L-arginine as substrate after 60 mins in presence of MnCl2 by alpha-isonitrosopropiophenone reagent based spectrophotometric analysis relative to control
Procedure, shortened: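 Purified bovine liver arginase I (0.025 U/μL in Tris-HCl 50 mM pH 7.5 with 0.1% BSA) with 10 mM MnCl2 cofactor, inhibitor from DMSO stock diluted in water, and L-arginine (0.05 M, pH 9.7). Incubated 60 min at 37 °C. Acid quench, then α-isonitrosopropiophenone at 100 °C for 45 min, A550. Activity relative to solvent control; three experiments in duplicate, mean ± SEM.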

[1] = Inhibition of bovine liver arginase assessed as reduction in urea production using L-arginine as substrate after 60 mins in presence of MnCl2 by alpha-isonitrosopropiophenone reagent based spectrophotometric analysis; design: species or system Bos taurus
Procedure, shortened: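 Purified bovine liver arginase I with MnCl2 (10 mM) in Tris-HCl pH 7.5/BSA buffer, L-arginine substrate (0.05 M, pH 9.7). Inhibitors from 70 mM DMSO stocks, final 0.1–1000 μM in the well. 60 min at 37 °C, then urea read with α-isonitrosopropiophenone at 550 nm. IC50 taken from semilog plots of inhibition relative to solvent control; three experiments in triplicate, mean ± SEM.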

| Compound | inhibition (Bos taurus) [%] | IC50 [1] [µM] |
| --- | --- | --- |
| Oc1ccc(/C=C/c2cc(O)cc3c2[C@H](c2cc(O)cc(O)c2)[C@@H](c2ccc(O)cc2)O3)cc1 | 80 to 90 | 27.8 |
| OC[C@H]1O[C@@H](Oc2cc(/C=C/c3ccc(O)cc3)cc(O[C@@H]3O[C@H](CO)[C@@H](O)[C@H](O)[C@H]3O)c2)[C@H](O)[C@@H](O)[C@@H]1O | 80 to 90 |  |
| Oc1cc(O)cc(/C=C/c2ccc(O)c(O)c2)c1 [PICEATANNOL] | 80 to 90 | 12.6 |
| Oc1cc(O)cc([C@@H]2[C@@H](c3ccc(O)c(O)c3)c3cc(O)c(O)cc3[C@@H]3c4c(O)cc(O)cc4[C@@H]4c5c(cc(O)cc5[C@H]32)O[C@H]4c2ccc(O)c(O)c2)c1 | 80 to 90 | 12.2 |

Second part, the molecule after the results:

| inhibition (Bos taurus) [%] | IC50 [1] [µM] | Compound |
| --- | --- | --- |
| 80 to 90 |  | Oc1ccc([C@H]2Oc3cc(O)cc([C@@H]4[C@H](c5cc(O)cc(O)c5)[C@@H](c5ccc(O)cc5)O[C@@H]4c4ccc(O)cc4)c3[C@@H]2c2cc(O)cc3c2[C@@H](c2cc(O)cc(O)c2)[C@H](c2ccc(O)cc2)O3)cc1 |
|  | 1.7 | N=C(NO)NCC[C@H](N)C(=O)O [NOR-NOHA] |
| 80 to 90 | 22.6 | Oc1cc(O)cc([C@@H]2c3c(/C=C/c4ccc(O)c(O)c4)cc(O)cc3O[C@H]2c2ccc(O)c(O)c2)c1 |
| 80 to 90 | 182 | Oc1ccc([C@H]2c3c(O)cc(O)cc3[C@H]3c4c(cc(O)cc4[C@@H]2O)O[C@H]3c2ccc(O)cc2)cc1 |
| 80 to 90 | 25.3 | Oc1ccc([C@H]2Oc3cc(O)cc([C@@H]4[C@H](c5cc(O)cc(O)c5)[C@@H](c5ccc(O)cc5)O[C@@H]4c4ccc(O)cc4)c3[C@@H]2c2cc(O)cc3c2[C@@H](c2cc(O)cc(O)c2)[C@H](c2ccc(O)c(O)c2)O3)cc1 |

Source: ChEMBL document CHEMBL4130398, “Cyperaceae Species Are Potential Sources of Natural Mammalian Arginase Inhibitors with Positive Effects on Vascular Function” (J Nat Prod, 2017)
